{
  "source": "ChEMBL document CHEMBL5705899",
  "about": "(Biochem J, 2014)",
  "key": {"[1]": {"target": "Mitogen-activated protein kinase kinase kinase 9 (Homo sapiens) (UniProt P80192)", "assay": "Inhibition of human MAP3K9 at 1 uM using RBER-GSK3 as substrate in presence of 33P-ATP by ProQinase assay"}, "[2]": {"target": "Phosphorylase b kinase gamma catalytic chain, liver/testis isoform (Homo sapiens) (UniProt P15735)", "assay": "Inhibition of human PHKG2 at 1 uM using RBER-CHKtide as substrate in presence of 33P-ATP by ProQinase assay"}, "[3]": {"target": "Serine/threonine-protein kinase MARK2 (Homo sapiens) (UniProt Q7KZI7)", "assay": "Inhibition of human MARK2 at 1 uM using RBER-CHKtide as substrate in presence of 33P-ATP by ProQinase assay"}, "U2OS [4]": {"tested_on": "U2OS", "assay": "Inhibition of PI3K in human U2OS cells expressing FLAG-tagged SGK3 assessed as reduction in AKT phosphorylation at T308 residues at 0.01 to 1 uM 1 hr by immunoblot analysis", "format": "cell-based", "details": "dose 0.01-1 µM", "in_short": "(§1)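 Flp-In T-REx U2OS cells were grown in McCoy medium with 10% FBS. Expression of C-terminally FLAG-tagged full-length SGK3 was induced with 0.01 mg/ml doxycycline for 24 h. Cells were treated with inhibitor for 1 h and lysed in phosphatase-inhibitor buffer. Lysates were cleared at 16000 g for 10 min at 4°C, protein was measured by Bradford, and phosphorylation was read by immunoblot with ECL detection.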"}, "U2OS [5]": {"tested_on": "U2OS", "assay": "Inhibition of PI3K in human U2OS cells expressing FLAG-tagged SGK3 assessed as reduction in PRAS40 phosphorylation at T246 residues at 0.01 to 1 uM 1 hr by immunoblot analysis", "format": "cell-based", "details": "dose 0.01-1 µM", "in_short": "as §1"}, "[6]": {"target": "Serine/threonine-protein kinase Nek2 (Homo sapiens) (UniProt P51955)", "assay": "Inhibition of human NEK2 at 1 uM using RB-CTF as substrate in presence of 33P-ATP by ProQinase assay"}, "[7]": {"target": "High affinity nerve growth factor receptor (Homo sapiens) (UniProt P04629)", "assay": "Inhibition of recombinant human N-terminal His6-tagged TrkA (441 to 760 residues) expressed in baculovirus infected Sf21 cells assessed as remaining activity at 1 uM using Poly(Glu,Tyr) as substrate incubated for 30 mins in presence of [gamma-33P]ATP by filter binding method relative to control"}, "[8]": {"target": "CDK7/Cyclin H/MNAT1 (Homo sapiens) (UniProt P51946+P50613+P51948)", "assay": "Inhibition of human CDK7/CyclinH/MAT1 at 1 uM using RBER-CHKtide as substrate in presence of 33P-ATP by ProQinase assay", "format": "protein-complex assay"}, "[9]": {"target": "Dual specificity tyrosine-phosphorylation-regulated kinase 2 (Homo sapiens) (UniProt Q92630)", "sequence (Q92630 whole entry, the tested form may be a part)": "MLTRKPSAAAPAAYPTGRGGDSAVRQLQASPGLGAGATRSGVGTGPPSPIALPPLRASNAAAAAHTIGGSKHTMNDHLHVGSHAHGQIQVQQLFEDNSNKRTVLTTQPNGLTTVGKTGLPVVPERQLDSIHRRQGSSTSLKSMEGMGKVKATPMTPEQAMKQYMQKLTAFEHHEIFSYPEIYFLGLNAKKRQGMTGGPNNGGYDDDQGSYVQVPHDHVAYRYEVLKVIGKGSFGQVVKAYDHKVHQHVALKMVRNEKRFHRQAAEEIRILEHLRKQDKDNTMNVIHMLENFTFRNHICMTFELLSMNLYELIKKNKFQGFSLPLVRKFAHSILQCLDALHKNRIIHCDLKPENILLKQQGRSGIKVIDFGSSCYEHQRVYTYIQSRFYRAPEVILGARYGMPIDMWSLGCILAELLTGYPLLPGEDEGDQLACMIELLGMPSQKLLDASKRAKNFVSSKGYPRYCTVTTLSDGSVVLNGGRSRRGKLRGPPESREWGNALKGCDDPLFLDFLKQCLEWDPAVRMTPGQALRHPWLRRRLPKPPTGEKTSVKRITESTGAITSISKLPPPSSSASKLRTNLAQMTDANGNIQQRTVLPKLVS", "assay": "Inhibition of recombinant human N-terminal GST-tagged DYRK2 (3 to 528 residues) expressed in Escherichia coli assessed as remaining activity at 1 uM using KKISGRLSPIMTEQ as substrate incubated for 30 mins in presence of [gamma-33P]ATP by filter binding method relative to control"}, "[10]": {"target": "Serine/threonine-protein kinase Sgk2 (Homo sapiens) (UniProt Q9HBY8)", "assay": "Inhibition of human SGK2 at 1 uM using RBER-GSK3 as substrate in presence of 33P-ATP by ProQinase assay"}, "[11]": {"target": "Mitogen-activated protein kinase 14 (Homo sapiens) (UniProt Q16539)", "assay": "Inhibition of human p38alpha at 1 uM using ATF2 as substrate in presence of 33P-ATP by ProQinase assay"}, "[12]": {"target": "CDK8/Cyclin C (Homo sapiens) (UniProt P49336+P24863)", "assay": "Inhibition of human CDK8/CyclinC at 1 uM using RBER-CHKtide as substrate in presence of 33P-ATP by ProQinase assay", "format": "protein-complex assay"}, "[13]": {"target": "Mitogen-activated protein kinase 11 (Homo sapiens) (UniProt Q15759)", "sequence (Q15759 whole entry)": "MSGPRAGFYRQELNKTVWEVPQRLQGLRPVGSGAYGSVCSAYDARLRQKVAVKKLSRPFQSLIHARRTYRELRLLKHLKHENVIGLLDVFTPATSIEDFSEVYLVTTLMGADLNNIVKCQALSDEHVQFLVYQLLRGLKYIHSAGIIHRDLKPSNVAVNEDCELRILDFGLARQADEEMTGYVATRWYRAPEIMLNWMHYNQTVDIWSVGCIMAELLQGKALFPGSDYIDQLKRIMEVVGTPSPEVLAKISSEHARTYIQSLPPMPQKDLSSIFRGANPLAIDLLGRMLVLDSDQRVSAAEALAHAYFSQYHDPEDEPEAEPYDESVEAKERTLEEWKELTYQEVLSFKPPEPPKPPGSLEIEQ", "assay": "Inhibition of human P38beta at 1 uM using ATF2 as substrate in presence of 33P-ATP by ProQinase assay"}, "[14]": {"target": "Angiopoietin-1 receptor (Homo sapiens) (UniProt Q02763)", "sequence (Q02763 whole entry)": "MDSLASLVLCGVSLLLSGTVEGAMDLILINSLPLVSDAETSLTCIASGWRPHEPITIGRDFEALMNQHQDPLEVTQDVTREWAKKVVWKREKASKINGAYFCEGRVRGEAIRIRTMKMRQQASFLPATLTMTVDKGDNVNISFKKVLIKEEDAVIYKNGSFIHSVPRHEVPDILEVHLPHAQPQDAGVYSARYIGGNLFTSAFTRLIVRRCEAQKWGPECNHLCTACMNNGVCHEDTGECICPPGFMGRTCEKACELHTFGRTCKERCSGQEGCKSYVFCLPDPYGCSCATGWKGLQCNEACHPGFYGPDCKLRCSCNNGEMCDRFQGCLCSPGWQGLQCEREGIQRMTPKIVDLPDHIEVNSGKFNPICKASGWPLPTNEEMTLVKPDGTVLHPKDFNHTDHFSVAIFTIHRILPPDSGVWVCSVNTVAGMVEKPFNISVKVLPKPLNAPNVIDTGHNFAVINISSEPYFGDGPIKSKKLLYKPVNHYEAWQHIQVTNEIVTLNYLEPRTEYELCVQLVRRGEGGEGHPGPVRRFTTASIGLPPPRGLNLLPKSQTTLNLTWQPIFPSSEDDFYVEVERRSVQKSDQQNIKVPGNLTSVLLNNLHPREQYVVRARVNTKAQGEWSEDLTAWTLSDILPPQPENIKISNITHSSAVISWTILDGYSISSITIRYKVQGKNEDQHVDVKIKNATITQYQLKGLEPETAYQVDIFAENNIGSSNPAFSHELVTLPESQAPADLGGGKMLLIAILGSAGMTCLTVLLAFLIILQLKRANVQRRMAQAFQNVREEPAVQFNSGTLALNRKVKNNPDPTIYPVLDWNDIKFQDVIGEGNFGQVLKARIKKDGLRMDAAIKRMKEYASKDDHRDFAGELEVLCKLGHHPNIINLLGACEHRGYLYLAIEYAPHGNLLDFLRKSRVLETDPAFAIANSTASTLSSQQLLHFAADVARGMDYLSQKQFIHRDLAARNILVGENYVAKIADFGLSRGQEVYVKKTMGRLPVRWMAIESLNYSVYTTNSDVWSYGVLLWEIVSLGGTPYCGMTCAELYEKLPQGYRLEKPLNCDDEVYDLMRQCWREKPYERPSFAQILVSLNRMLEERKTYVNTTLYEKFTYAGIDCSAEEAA", "assay": "Inhibition of human TIE2 at 1 uM using polyEY as substrate in presence of 33P-ATP by ProQinase assay"}, "[15]": {"target": "Protein-tyrosine kinase 6 (Homo sapiens) (UniProt Q13882)", "sequence (Q13882 whole entry, looked up)": "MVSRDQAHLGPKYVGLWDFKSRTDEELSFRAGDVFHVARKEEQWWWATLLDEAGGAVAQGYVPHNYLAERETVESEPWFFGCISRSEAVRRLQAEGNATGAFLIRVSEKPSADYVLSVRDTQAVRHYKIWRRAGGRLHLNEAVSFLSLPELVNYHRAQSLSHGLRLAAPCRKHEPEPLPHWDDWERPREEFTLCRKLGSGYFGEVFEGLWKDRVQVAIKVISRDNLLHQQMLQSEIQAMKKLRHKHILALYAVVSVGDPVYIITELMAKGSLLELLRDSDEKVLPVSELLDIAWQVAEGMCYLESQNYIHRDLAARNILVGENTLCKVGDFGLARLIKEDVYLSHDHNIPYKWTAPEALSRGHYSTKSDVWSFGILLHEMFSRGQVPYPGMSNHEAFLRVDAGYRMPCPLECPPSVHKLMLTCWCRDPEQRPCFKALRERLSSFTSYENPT", "assay": "Inhibition of human BRK at 1 uM using polyEy as substrate in presence of 33P-ATP by ProQinase assay"}, "[16]": {"target": "Phosphatidylinositol 4-kinase beta (Homo sapiens, UniProt Q9UBF8)", "assay": "Inhibition of human PI4KB using PI as substrate by ADP-Glo assay"}, "[17]": {"target": "Dual specificity tyrosine-phosphorylation-regulated kinase 3 (Homo sapiens) (UniProt O43781)", "assay": "Inhibition of human DYRK3 at 1 uM using RBER-IRStide as substrate in presence of 33P-ATP by ProQinase assay"}, "[18]": {"target": "Tyrosine-protein kinase Yes (Homo sapiens) (UniProt P07947)", "sequence (P07947 2-543 limits assumed)": "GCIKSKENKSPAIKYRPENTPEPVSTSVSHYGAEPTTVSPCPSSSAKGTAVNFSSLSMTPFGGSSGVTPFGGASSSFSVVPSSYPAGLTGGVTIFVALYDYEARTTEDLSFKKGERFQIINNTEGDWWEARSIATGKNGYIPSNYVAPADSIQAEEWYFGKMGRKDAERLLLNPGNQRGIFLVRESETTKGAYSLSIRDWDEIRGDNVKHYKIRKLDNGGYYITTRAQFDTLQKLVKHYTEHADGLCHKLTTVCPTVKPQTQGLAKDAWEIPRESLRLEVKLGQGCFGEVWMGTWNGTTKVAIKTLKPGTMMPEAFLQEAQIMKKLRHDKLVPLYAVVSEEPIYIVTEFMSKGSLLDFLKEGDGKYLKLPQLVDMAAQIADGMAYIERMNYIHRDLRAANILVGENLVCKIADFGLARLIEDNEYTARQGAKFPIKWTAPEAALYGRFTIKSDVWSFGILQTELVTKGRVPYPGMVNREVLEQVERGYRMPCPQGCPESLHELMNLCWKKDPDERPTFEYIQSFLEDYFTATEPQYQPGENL", "assay": "Inhibition of recombinant human N-terminal His6-tagged YES1 (1 to 543 residues) expressed in baculovirus infected Sf21 cells assessed as remaining activity at 1 uM using Poly(Glu,Tyr) as substrate incubated for 30 mins in presence of [gamma-33P]ATP by filter binding method relative to control"}, "[19]": {"target": "Diacylglycerol kinase eta (Homo sapiens) (UniProt Q86XP1)", "sequence (Q86XP1 whole entry)": "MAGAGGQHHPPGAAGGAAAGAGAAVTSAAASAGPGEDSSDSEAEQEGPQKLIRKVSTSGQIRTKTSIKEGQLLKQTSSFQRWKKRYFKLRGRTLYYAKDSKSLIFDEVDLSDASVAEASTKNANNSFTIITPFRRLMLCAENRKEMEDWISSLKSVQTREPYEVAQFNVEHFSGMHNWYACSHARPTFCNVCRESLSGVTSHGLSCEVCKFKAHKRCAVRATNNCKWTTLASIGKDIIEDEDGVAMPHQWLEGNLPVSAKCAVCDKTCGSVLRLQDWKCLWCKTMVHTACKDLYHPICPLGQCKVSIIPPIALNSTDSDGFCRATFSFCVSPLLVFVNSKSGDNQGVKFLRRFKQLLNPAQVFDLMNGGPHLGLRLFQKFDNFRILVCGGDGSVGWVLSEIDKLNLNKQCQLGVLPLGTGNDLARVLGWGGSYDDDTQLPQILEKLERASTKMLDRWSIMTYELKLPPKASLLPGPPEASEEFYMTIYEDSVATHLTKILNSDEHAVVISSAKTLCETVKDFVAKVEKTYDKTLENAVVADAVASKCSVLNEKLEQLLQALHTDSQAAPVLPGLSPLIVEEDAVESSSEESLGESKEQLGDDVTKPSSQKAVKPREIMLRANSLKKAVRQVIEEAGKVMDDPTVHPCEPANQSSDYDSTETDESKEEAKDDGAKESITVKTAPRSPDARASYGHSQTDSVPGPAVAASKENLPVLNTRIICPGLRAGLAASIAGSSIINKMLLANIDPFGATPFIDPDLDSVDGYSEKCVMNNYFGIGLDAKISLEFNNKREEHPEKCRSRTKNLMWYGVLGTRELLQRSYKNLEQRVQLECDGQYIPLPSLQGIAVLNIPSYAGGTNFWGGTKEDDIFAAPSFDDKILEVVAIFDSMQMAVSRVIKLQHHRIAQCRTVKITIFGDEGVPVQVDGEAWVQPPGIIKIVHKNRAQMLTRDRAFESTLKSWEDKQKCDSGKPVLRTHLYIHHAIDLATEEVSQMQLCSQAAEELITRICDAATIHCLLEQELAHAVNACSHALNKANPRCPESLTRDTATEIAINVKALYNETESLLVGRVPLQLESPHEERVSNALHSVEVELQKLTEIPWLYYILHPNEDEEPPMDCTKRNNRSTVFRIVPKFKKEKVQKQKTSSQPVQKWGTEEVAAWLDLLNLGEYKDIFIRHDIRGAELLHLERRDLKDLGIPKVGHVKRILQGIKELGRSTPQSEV", "assay": "Inhibition of DGKeta (unknown origin) at 1 uM"}, "[20]": {"target": "STE20/SPS1-related proline-alanine-rich protein kinase (Homo sapiens) (UniProt Q9UEW8)", "assay": "Inhibition of human STK39 at 1 uM using RBER-CDC25tide as substrate in presence of 33P-ATP by ProQinase assay"}, "[21]": {"target": "Phosphorylase b kinase gamma catalytic chain, skeletal muscle/heart isoform (Homo sapiens) (UniProt Q16816)", "sequence (Q16816 whole entry, looked up, the tested form may be a part, canonical isoform)": "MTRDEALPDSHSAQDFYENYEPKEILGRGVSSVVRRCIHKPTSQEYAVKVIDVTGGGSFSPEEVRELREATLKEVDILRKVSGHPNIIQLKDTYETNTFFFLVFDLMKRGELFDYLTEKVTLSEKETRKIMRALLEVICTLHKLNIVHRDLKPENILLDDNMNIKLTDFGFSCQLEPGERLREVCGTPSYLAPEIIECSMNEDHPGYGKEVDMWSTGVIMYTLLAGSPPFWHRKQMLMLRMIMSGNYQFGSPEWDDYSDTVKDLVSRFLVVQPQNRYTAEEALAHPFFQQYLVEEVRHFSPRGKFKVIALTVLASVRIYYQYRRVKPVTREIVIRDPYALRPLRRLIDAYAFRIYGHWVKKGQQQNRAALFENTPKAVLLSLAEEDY", "assay": "Inhibition of recombinant human N-terminal GST-tagged PHKgamma1 (2 to 297 residues) expressed in Escherichia coli assessed as remaining activity at 1 uM using phosphorylase b peptide as substrate incubated for 30 mins in presence of [gamma-33P]ATP by filter binding method relative to control"}, "[22]": {"target": "Calcium/calmodulin-dependent protein kinase type II subunit beta (Homo sapiens) (UniProt Q13554)", "assay": "Inhibition of human CAMK2B at 1 uM using RBER-CHKtide as substrate in presence of 33P-ATP by ProQinase assay"}, "[23]": {"target": "Calcium/calmodulin-dependent protein kinase type IV (Homo sapiens) (UniProt Q16566)", "assay": "Inhibition of human CAMK4 at 1 uM using JUN as substrate in presence of 33P-ATP by ProQinase assay"}, "[24]": {"target": "PI3-kinase p110-alpha/p85-alpha (Homo sapiens) (UniProt P27986+P42336)", "assay": "Inhibition of recombinant human N-terminal His6-tagged PI3Kalpha (2 to 1068 residues)/p85A (1 to 724 residues) expressed in baculovirus expression system at 1 uM using diC8 PIP2 as substrate incubated for 80 mins by ADP-Glo assay"}, "[25]": {"target": "Casein kinase II subunit alpha' (Homo sapiens) (UniProt P19784)", "sequence (P19784 whole entry, looked up)": "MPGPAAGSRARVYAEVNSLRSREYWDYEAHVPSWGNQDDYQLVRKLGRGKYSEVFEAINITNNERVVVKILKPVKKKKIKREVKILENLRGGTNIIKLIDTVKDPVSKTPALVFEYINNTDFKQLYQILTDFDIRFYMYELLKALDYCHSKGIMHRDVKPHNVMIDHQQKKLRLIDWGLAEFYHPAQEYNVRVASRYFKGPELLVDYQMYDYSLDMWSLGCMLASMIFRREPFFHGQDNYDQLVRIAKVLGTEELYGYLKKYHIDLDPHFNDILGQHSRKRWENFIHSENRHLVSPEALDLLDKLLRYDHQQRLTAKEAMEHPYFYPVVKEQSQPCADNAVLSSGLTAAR", "assay": "Inhibition of human CK2alpha2 at 1 uM using casein as substrate in presence of 33P-ATP by ProQinase assay"}},
  "note": "Calls of active or inactive are those of the source. The rule behind the calls is not given here.",
  "data": [
    {"compound": "CC(C)(O)CNc1ncc(-c2ccnc(Nc3ccnc(Cl)c3)n2)c(CC2CC2)n1", "values": [
      {"measurement": "inhibition", "setting": "[1]", "value": "inactive"},
      {"measurement": "inhibition", "setting": "[2]", "value": "inactive"},
      {"measurement": "inhibition", "setting": "[3]", "value": "inactive"},
      {"measurement": "inhibition", "setting": "U2OS [4]", "value": "inactive"},
      {"measurement": "inhibition", "setting": "U2OS [5]", "value": "inactive"},
      {"measurement": "inhibition", "setting": "[6]", "value": "inactive"},
      {"measurement": "Activity", "setting": "[7]", "value": 70, "unit": "%"},
      {"measurement": "inhibition", "setting": "[8]", "value": "inactive"},
      {"measurement": "Activity", "setting": "[9]", "value": 109, "unit": "%"},
      {"measurement": "inhibition", "setting": "[10]", "value": "inactive"},
      {"measurement": "inhibition", "setting": "[11]", "value": "inactive"},
      {"measurement": "inhibition", "setting": "[12]", "value": "inactive"},
      {"measurement": "inhibition", "setting": "[13]", "value": "inactive"},
      {"measurement": "inhibition", "setting": "[14]", "value": "inactive"},
      {"measurement": "inhibition", "setting": "[15]", "value": "inactive"},
      {"measurement": "IC50", "setting": "[16]", "value": "> 10", "unit": "µM"},
      {"measurement": "inhibition", "setting": "[17]", "value": "inactive"},
      {"measurement": "Activity", "setting": "[18]", "value": 77, "unit": "%"},
      {"measurement": "inhibition", "setting": "[19]", "value": "inactive"},
      {"measurement": "inhibition", "setting": "[20]", "value": "inactive"},
      {"measurement": "Activity", "setting": "[21]", "value": 105, "unit": "%"},
      {"measurement": "inhibition", "setting": "[22]", "value": "inactive"},
      {"measurement": "inhibition", "setting": "[23]", "value": "inactive"},
      {"measurement": "inhibition", "setting": "[24]", "value": "inactive"},
      {"measurement": "inhibition", "setting": "[25]", "value": "inactive"}
    ]}
  ]
}
